From ChEMBL document CHEMBL1138845, “Design of non-nucleoside inhibitors of HIV-1 reverse transcriptase with improved drug resistance properties. 2” (J Med Chem, 2004) come the findings set out here.

Assay [1] deals with HeLa. Put plainly: Inhibitory concentration against human immunodeficiency virus type 1 (with Y188C resistant mutation) was determined in HeLa-CD4 MAGI assay. It counts as functional, cell-based. A digest of the protocol: (§1)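 Tested against a panel of recombinant, isogenic HIV-1 viruses, wild type and NNRTI-resistant strains carrying engineered single or double RT mutations. The readout was IC50.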

Assay [2] deals with Human immunodeficiency virus 1. Briefly: Inhibitory concentration against wild type human immunodeficiency virus type 1 was determined by recombinant virus assay. It is filed as functional, organism-based. The gist of the method:
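Isogenic recombinant HIV-1 carrying wild-type RT, tested in parallel with a panel of NNRTI-resistant RT mutants built on the same background; activity reported as IC50.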

The test system of assay [3] is MT4. Briefly: Ratio of cytotoxic concentration to that of inhibitory concentration as selectivity index was determined by MT-4 assay. It counts as functional, Homo sapiens. A digest of the protocol: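 Index is the IC50 in uninfected MT4 cells divided by the antiviral IC50 in MT4 cells infected with wild-type HIV-1 or the nevirapine-resistant strain carrying RT mutation Y181C.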

The subject of assay [4] is MT4. Put plainly: Inhibitory concentration against wild type human immunodeficiency virus type 1 was determined by MT-4 assay. It counts as functional, cell-based.
The test system of assay [5] is HeLa. Briefly: Inhibitory concentration against human immunodeficiency virus type 1 (with G190A resistant mutation) was determined in HeLa-CD4 MAGI assay. It counts as functional, cell-based. A digest of the protocol: as §1
Assay [6] deals with HeLa. Briefly: Inhibitory concentration against human immunodeficiency virus type 1 (with K103N/G190A resistant mutation) was determined in HeLa-CD4 MAGI assay. It is filed as functional, cell-based. The gist of the method: as §1
For assay [7], the system named is HeLa. Put plainly: Inhibitory concentration against human immunodeficiency virus type 1 (with V106A resistant mutation) was determined in HeLa-CD4 MAGI assay. It counts as functional, cell-based. The gist of the method: as §1
The test system of assay [8] is MT4. Briefly: Inhibitory concentration against nevirapine resistant strain (with Y181C mutation in HIV-1 RT gene) of human immunodeficiency virus type 1 was determined by MT-4 assay. It is filed as functional, cell-based.
For assay [9], the system named is HeLa. Put plainly: Inhibitory concentration against human immunodeficiency virus type 1 (with V108I resistant mutation) was determined in HeLa-CD4 MAGI assay. It counts as functional, cell-based. A digest of the protocol:
as §1

Assay [10] relates to HeLa. Briefly: Inhibitory concentration against human immunodeficiency virus type 1 (with K103N resistant mutation) was determined in HeLa-CD4 MAGI assay. It is filed as functional, cell-based. The gist of the method: as §1
In assay [11] the test system is HeLa. Briefly: Inhibitory concentration against human immunodeficiency virus type 1 (with Y181C resistant mutation) was determined in HeLa-CD4 MAGI assay. It counts as functional, cell-based. A digest of the protocol:
as §1

The subject of assay [12] is HeLa. Put plainly: Inhibitory concentration against human immunodeficiency virus type 1 (with K103N/V108I resistant mutation) was determined in HeLa-CD4 MAGI assay. It is filed as functional, cell-based. A digest of the protocol:
as §1

The subject of assay [13] is HeLa. Put plainly: Inhibitory concentration against human immunodeficiency virus type 1 (with K103N/Y181C resistant mutation) was determined in HeLa-CD4 MAGI assay. It counts as functional, cell-based. The gist of the method:
as §1

For assay [14], the system named is HeLa. Briefly: Inhibitory concentration against human immunodeficiency virus type 1 (with V108I/Y181C resistant mutation) was determined in HeLa-CD4 MAGI assay. It is filed as functional, cell-based. A digest of the protocol: as §1
For assay [15], the system named is HeLa. Put plainly: Inhibitory concentration against human immunodeficiency virus type 1 (with V106A/Y181C resistant mutation) was determined in HeLa-CD4 MAGI assay. It counts as functional, cell-based. The gist of the method: as §1

The term IC50 denotes the concentration needed to halve the response being measured. Take `CCCc1c(O)nc2ccc(Br)cc2c1OC1CCCC1`: the IC50 is 9 nM in assay [1]; 49 nM in assay [2]; 120 nM in [4]; 32 nM in [5]; more than 2000 nM in assay [6]; 430 nM in [7]. For the same compound, the IC50 in [8] is 1700 nM; in assay [9], 120 nM; in [10] it was more than 2000 nM; in assay [11], more than 2000 nM; in [12] it was more than 2000 nM; in assay [13], more than 2000 nM. The half-maximal inhibitory concentration (IC50) in assay [14] was 520 nM; in [15] it was more than 2000 nM. Moreover, in assay [3], the Ratio is on record as more than 40000.
As for `CCCc1c(O)nc2ccccc2c1OC1CCCC1`, the 50% inhibitory concentration (IC50) in assay [1] was 180 nM; in assay [2], 350 nM; in assay [4] it was 380 nM; in assay [5], 270 nM; in assay [6] it was more than 2000 nM; in assay [7] it was more than 2000 nM. Further, the IC50 was 3900 nM in assay [8]; 1220 nM in [9]; more than 2000 nM in assay [10]; 630 nM in assay [11]; more than 2000 nM in assay [12]; more than 2000 nM in [13]. Also, the half-maximal inhibitory concentration (IC50) in assay [14] and in [15] was more than 2000 nM each time. Besides, the Ratio in assay [3] is given as more than 40000.
Regarding `CC(C)c1c(OC#CC2CC2)c2cc(F)ccc2[nH]c1=O`, the IC50 in assay [1] was found to be 23 nM; in assay [2], 10 nM; in assay [5] it was 5 nM; in [6] it was 100 nM; in [7], 150 nM; in assay [8], 25 nM. The IC50 was 26 nM in [9]; 400 nM in assay [10]; 15 nM in assay [11]; 720 nM in assay [12]; 620 nM in assay [13]; 11 nM in assay [14]. Further, the IC50 in [15] came out at 220 nM. In addition, the Ratio in assay [3] amounted to 16000.
For the compound `CCCc1c(O)nc2ccc(F)c([N+](=O)[O-])c2c1OCC1CCC1`, the half-inhibitory concentration (IC50) is 250 nM in assay [1]; 1100 nM in assay [2]; 1200 nM in assay [4]; 540 nM in [5]; more than 2000 nM in [6]; more than 2000 nM in assay [7]. Besides, the IC50 is 1800 nM in [8]; approximately 1000 nM in assay [9]; more than 2000 nM in [10]; more than 2000 nM in assay [11]; more than 2000 nM in assay [12]; more than 2000 nM in assay [13]. Further, the half-maximal inhibitory concentration (IC50) in assay [14] is more than 2000 nM; in assay [15], 1000 nM. The Ratio in assay [3] was more than 8000.
With `CC(C)Nc1cccnc1N1CCN(C(=O)c2cc3cc(NS(C)(=O)=O)ccc3[nH]2)CC1` [DELAVIRDINE], the concentration for half-maximal inhibition (IC50) came to 124 nM in [1]; 159 nM in [2]; 35 nM in [5]; 8000 nM in assay [6]; 870 nM in [7]; 97 nM in assay [9]. The concentration for half-maximal inhibition (IC50) in [10] stood at 2650 nM; in assay [12] it was 3400 nM; in assay [13], 1250 nM; in [14] it was 10000 nM; in assay [15], 10000 nM.
On to `O=C1Nc2ccc(Cl)cc2[C@@](C#CC2CC2)(C(F)(F)F)O1` [EFAVIRENZ], for which the 50% inhibitory concentration (IC50) in assay [1] worked out at 1 nM; in [5] it was 7 nM; in assay [6] it was 552 nM; in assay [7] it was 1 nM; in assay [10], 23 nM; in assay [11], 2 nM. The half-maximal inhibitory concentration (IC50) came out at 43 nM in [13], 3 nM in assay [14] and 3 nM in assay [15].
With `Cc1ccnc2c1NC(=O)c1cccnc1N2C1CC1` [NEVIRAPINE], the IC50 in assay [2] is 89 nM; in assay [5], more than 10000 nM; in [7], approximately 10000 nM; in [11], more than 10000 nM; in assay [13], more than 50000 nM; in [14], more than 10000 nM. In assay [15], this compound returned an IC50 of more than 10000 nM.
